Our source for the zone of inhibition and MIC values is ChEMBL document CHEMBL3351454, “Design, synthesis, antimicrobial evaluation and molecular docking studies of some new thiophene, pyrazole and pyridone derivatives bearing sulfisoxazole moiety” (2014).

Molecules are shown by their SMILES. In brackets after ≈: the same amount, converted by molar mass.

The first assay deals with Streptococcus pneumoniae. Nature of the assay: Antimicrobial activity against Streptococcus pneumoniae RCMB 010010 assessed as inhibition zone at 5 mg/ml after 24 hrs. Type of assay: functional. The conditions noted are these: RCMB 010010, 24 h, read-out: IZ. An outline of the steps:
(§1)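 Agar diffusion on nutrient agar seeded with 10^6 CFU/mL bacteria. Filter-paper disks were loaded with 100 µL of a 5 mg/mL compound solution in DMF, with a DMF-only control. Incubation was 37 °C for 24 h. Inhibition zone in mm (mean ± SD, triplicate plates) was measured beyond the 6 mm diameter.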
For `Cc1noc(NS(=O)(=O)c2ccc(NC(=O)/C(C#N)=C/c3ccc(Cl)cc3)cc2)c1C`, the zone of inhibition at 5000 µg/mL was 20.3 mm.

Regarding `Cc1noc(NS(=O)(=O)c2ccc(NC(=O)/C(C#N)=C/c3cccnc3)cc2)c1C`, the zone of inhibition at 5000 µg/mL came to 24.6 mm.

Another assay deals with Streptococcus pneumoniae. In words: Antimicrobial activity against Streptococcus pneumoniae RCMB 010010 assessed as absence of turbidity after 24 hrs. Type of assay: functional. The conditions noted are these: RCMB 010010, 24 h. The method, boiled down:
(§2)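 Broth microdilution in Müller–Hinton broth. DMF stocks at 1000 µg/mL were diluted in broth to give twofold serial dilutions over 500–0.007 µg/mL. Bacterial inoculum was about 10^6 CFU/mL in 96-well plates, sealed and incubated at 37 °C for 24 h in a humid chamber. MIC was taken as the lowest concentration with no visible turbidity. DMF and uninoculated-medium controls were included. Only compounds giving zones >10 mm were tested.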
As usually defined, the MIC is the lowest concentration found to suppress growth. Turning to `Cc1noc(NS(=O)(=O)c2ccc(NC(=O)/C(C#N)=C/c3ccc(Cl)cc3)cc2)c1C`, the MIC is 0.98 µg/mL (≈ 2.14 µM).

Consider `Cc1noc(NS(=O)(=O)c2ccc(NC(=O)/C(C#N)=C/c3cccnc3)cc2)c1C`, for which the MIC is 0.06 µg/mL (≈ 0.142 µM).

The subject of the next assay is Bacillus subtilis. In words: Antimicrobial activity against Bacillis subtilis RCMB 010067 assessed as inhibition zone at 5 mg/ml after 24 hrs. Type of assay: functional. To be noted: RCMB 010067, 24 h, read-out: IZ. The method, boiled down: as §1
For `Cc1noc(NS(=O)(=O)c2ccc(NC(=O)/C(C#N)=C/c3ccc(Cl)cc3)cc2)c1C`, the zone of inhibition at 5000 µg/mL amounted to 25.6 mm.

`Cc1noc(NS(=O)(=O)c2ccc(NC(=O)/C(C#N)=C/c3cccnc3)cc2)c1C`: the zone of inhibition at 5000 µg/mL came out at 26.2 mm.

Another assay deals with Bacillus subtilis. In words: Antimicrobial activity against Bacillis subtilis RCMB 010067 assessed as absence of turbidity after 24 hrs. Type of assay: functional. The conditions noted are these: RCMB 010067, 24 h. The method, boiled down: as §2
`Cc1noc(NS(=O)(=O)c2ccc(NC(=O)/C(C#N)=C/c3ccc(Cl)cc3)cc2)c1C`: the MIC came out at 0.03 µg/mL (≈ 0.0657 µM).

In the case of `Cc1noc(NS(=O)(=O)c2ccc(NC(=O)/C(C#N)=C/c3cccnc3)cc2)c1C`, the minimum inhibitory concentration (MIC) came out at 0.03 µg/mL (≈ 0.0708 µM).

Another assay has as its system Staphylococcus epidermidis. Nature of the assay: Antimicrobial activity against Staphylococcus epidermidis RCMB 010024 assessed as inhibition zone at 5 mg/ml after 24 hrs. Type of assay: functional. To be noted: RCMB 010024, 24 h, read-out: IZ. An outline of the steps: as §1
Regarding `Cc1noc(NS(=O)(=O)c2ccc(NC(=O)/C(C#N)=C/c3ccc(Cl)cc3)cc2)c1C`, the zone of inhibition at 5000 µg/mL turned out to be 22.3 mm.

As for `Cc1noc(NS(=O)(=O)c2ccc(NC(=O)/C(C#N)=C/c3cccnc3)cc2)c1C`, the zone of inhibition at 5000 µg/mL was 22.3 mm.

A further assay deals with Staphylococcus epidermidis. Nature of the assay: Antimicrobial activity against Staphylococcus epidermidis RCMB 010024 assessed as absence of turbidity after 24 hrs. Type of assay: functional. The conditions noted are these: RCMB 010024, 24 h. An outline of the steps: as §2
Consider `Cc1noc(NS(=O)(=O)c2ccc(NC(=O)/C(C#N)=C/c3ccc(Cl)cc3)cc2)c1C`, for which the minimal inhibitory concentration (MIC) is 0.49 µg/mL (≈ 1.07 µM).

Turning to `Cc1noc(NS(=O)(=O)c2ccc(NC(=O)/C(C#N)=C/c3cccnc3)cc2)c1C`, the MIC worked out at 0.49 µg/mL (≈ 1.16 µM).

The test system of a further assay is Escherichia coli. Nature of the assay: Antimicrobial activity against Escherichia coli RCMB 010052 assessed as inhibition zone at 5 mg/ml after 24 hrs. It is filed as functional. To be noted: RCMB 010052, 24 h, read-out: IZ. An outline of the steps: as §1
With `Cc1noc(NS(=O)(=O)c2ccc(NC(=O)/C(C#N)=C/c3ccc(Cl)cc3)cc2)c1C`, the zone of inhibition at 5000 µg/mL amounted to 22.1 mm.

For the molecule `Cc1noc(NS(=O)(=O)c2ccc(NC(=O)/C(C#N)=C/c3cccnc3)cc2)c1C`, the zone of inhibition at 5000 µg/mL worked out at 23.7 mm.

In a further assay the test system is Escherichia coli. In words: Antimicrobial activity against Escherichia coli RCMB 010052 assessed as absence of turbidity after 24 hrs. Type of assay: functional. To be noted: RCMB 010052, 24 h. The method, boiled down: as §2
For `Cc1noc(NS(=O)(=O)c2ccc(NC(=O)/C(C#N)=C/c3ccc(Cl)cc3)cc2)c1C`, the minimal inhibitory concentration (MIC) came to 0.49 µg/mL (≈ 1.07 µM).

Consider `Cc1noc(NS(=O)(=O)c2ccc(NC(=O)/C(C#N)=C/c3cccnc3)cc2)c1C`, for which the MIC was found to be 0.12 µg/mL (≈ 0.283 µM).

A further assay deals with Proteus vulgaris. In words: Antimicrobial activity against Proteus vulgaris RCMB 010085 assessed as inhibition zone at 5 mg/ml after 24 hrs. Type of assay: functional. The conditions noted are these: RCMB 010085, 24 h, read-out: IZ. An outline of the steps: as §1
Regarding `Cc1noc(NS(=O)(=O)c2ccc(NC(=O)/C(C#N)=C/c3ccc(Cl)cc3)cc2)c1C`, the zone of inhibition at 5000 µg/mL came out at 19.2 mm.

For `Cc1noc(NS(=O)(=O)c2ccc(NC(=O)/C(C#N)=C/c3cccnc3)cc2)c1C`, the zone of inhibition at 5000 µg/mL was 19.3 mm.

The test system of the next assay is Proteus vulgaris. Nature of the assay: Antimicrobial activity against Proteus vulgaris RCMB 010085 assessed as absence of turbidity after 24 hrs. To be noted: RCMB 010085, 24 h. Type of assay: functional. An outline of the steps: as §2
With `Cc1noc(NS(=O)(=O)c2ccc(NC(=O)/C(C#N)=C/c3ccc(Cl)cc3)cc2)c1C`, the MIC stood at 3.9 µg/mL (≈ 8.54 µM).

For the molecule `Cc1noc(NS(=O)(=O)c2ccc(NC(=O)/C(C#N)=C/c3cccnc3)cc2)c1C`, the minimum inhibitory concentration (MIC) was 3.9 µg/mL (≈ 9.21 µM).

The test system of the next assay is Klebsiella pneumoniae. Nature of the assay: Antimicrobial activity against Klebsiella pneumoniae RCMB 010093 assessed as inhibition zone at 5 mg/ml after 24 hrs. To be noted: RCMB 010093, 24 h, read-out: IZ. It is filed as functional. An outline of the steps: as §1
As for `Cc1noc(NS(=O)(=O)c2ccc(NC(=O)/C(C#N)=C/c3ccc(Cl)cc3)cc2)c1C`, the zone of inhibition at 5000 µg/mL was found to be 23.9 mm.

As to `Cc1noc(NS(=O)(=O)c2ccc(NC(=O)/C(C#N)=C/c3cccnc3)cc2)c1C`, the zone of inhibition at 5000 µg/mL stood at 24.2 mm.

A further assay concerns Klebsiella pneumoniae. Nature of the assay: Antimicrobial activity against Klebsiella pneumoniae RCMB 010093 assessed as absence of turbidity after 24 hrs. Type of assay: functional. To be noted: RCMB 010093, 24 h. An outline of the steps: as §2
Take `Cc1noc(NS(=O)(=O)c2ccc(NC(=O)/C(C#N)=C/c3ccc(Cl)cc3)cc2)c1C`: the MIC was 0.06 µg/mL (≈ 0.131 µM).

Consider `Cc1noc(NS(=O)(=O)c2ccc(NC(=O)/C(C#N)=C/c3cccnc3)cc2)c1C`, for which the minimum inhibitory concentration (MIC) worked out at 0.12 µg/mL (≈ 0.283 µM).

A further assay has as its system Aspergillus fumigatus. In words: Antifungal activity against Aspergillus fumigatus RCMB 02568 assessed as inhibition zone at 5 mg/ml after 48 hrs. It is filed as functional. To be noted: RCMB 02568, 48 h, read-out: IZ. An outline of the steps: (§3)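 Disk diffusion on nutrient agar seeded with 10^4 CFU/mL fungus. Sterile filter-paper disks carried 100 µL of a 5 mg/mL DMF solution, and DMF alone served as control. Plates were incubated at 25 °C for 48 h. Mean inhibition zone in mm ± SD was read beyond the 6 mm diameter, in triplicate.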
Consider `Cc1noc(NS(=O)(=O)c2ccc(NC(=O)/C(C#N)=C/c3ccc(Cl)cc3)cc2)c1C`, for which the zone of inhibition at 5000 µg/mL amounted to 20.3 mm.

On to `Cc1noc(NS(=O)(=O)c2ccc(NC(=O)/C(C#N)=C/c3cccnc3)cc2)c1C`, for which the zone of inhibition at 5000 µg/mL was 23.4 mm.

Another assay relates to Aspergillus fumigatus. Nature of the assay: Antifungal activity against Aspergillus fumigatus RCMB 02568 assessed as absence of turbidity after 48 hrs. It is filed as functional. The conditions noted are these: RCMB 02568, 48 h. The method, boiled down: (§4)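 Broth microdilution in Sabouraud liquid medium. DMF stocks at 1000 µg/mL were diluted in broth to give twofold serial dilutions over 500–0.007 µg/mL. Fungal inoculum was about 10^4 CFU/mL in 96-well plates, sealed and incubated at 25 °C for 48 h in a humid chamber. MIC was taken as the lowest concentration with no visible turbidity. DMF and uninoculated-medium controls were included.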
As to `Cc1noc(NS(=O)(=O)c2ccc(NC(=O)/C(C#N)=C/c3ccc(Cl)cc3)cc2)c1C`, the MIC was found to be 0.98 µg/mL (≈ 2.14 µM).

In the case of `Cc1noc(NS(=O)(=O)c2ccc(NC(=O)/C(C#N)=C/c3cccnc3)cc2)c1C`, the MIC is 0.49 µg/mL (≈ 1.16 µM).

The next assay concerns Syncephalastrum racemosum. In words: Antifungal activity against Syncephalastrum racemosum RCMB 05922 assessed as inhibition zone at 5 mg/ml after 48 hrs. Type of assay: functional. To be noted: RCMB 05922, 48 h, read-out: IZ.
For the molecule `Cc1noc(NS(=O)(=O)c2ccc(NC(=O)/C(C#N)=C/c3ccc(Cl)cc3)cc2)c1C`, the zone of inhibition at 5000 µg/mL is 21.6 mm.

Turning to `Cc1noc(NS(=O)(=O)c2ccc(NC(=O)/C(C#N)=C/c3cccnc3)cc2)c1C`, the zone of inhibition at 5000 µg/mL was determined as 18.7 mm.

In a further assay the test system is Syncephalastrum racemosum. In words: Antifungal activity against Syncephalastrum racemosum RCMB 05922 assessed as absence of turbidity after 48 hrs. It is filed as functional. To be noted: RCMB 05922, 48 h.
As to `Cc1noc(NS(=O)(=O)c2ccc(NC(=O)/C(C#N)=C/c3ccc(Cl)cc3)cc2)c1C`, the minimum inhibitory concentration (MIC) worked out at 0.98 µg/mL (≈ 2.14 µM).

Take `Cc1noc(NS(=O)(=O)c2ccc(NC(=O)/C(C#N)=C/c3cccnc3)cc2)c1C`: the MIC turned out to be 3.9 µg/mL (≈ 9.21 µM).

A further assay deals with Geotrichum candidum. In words: Antifungal activity against Geotrichum candidum RCMB 05097 assessed as inhibition zone at 5 mg/ml after 48 hrs. It is filed as functional. To be noted: RCMB 05097, 48 h, read-out: IZ. The method, boiled down:
as §3
`Cc1noc(NS(=O)(=O)c2ccc(NC(=O)/C(C#N)=C/c3ccc(Cl)cc3)cc2)c1C`: the zone of inhibition at 5000 µg/mL is 24.6 mm.

As for `Cc1noc(NS(=O)(=O)c2ccc(NC(=O)/C(C#N)=C/c3cccnc3)cc2)c1C`, the zone of inhibition at 5000 µg/mL amounted to 25.6 mm.

The next assay deals with Geotrichum candidum. Nature of the assay: Antifungal activity against Geotrichum candidum RCMB 05097 assessed as absence of turbidity after 48 hrs. It is filed as functional. To be noted: RCMB 05097, 48 h. The method, boiled down:
as §4
For the molecule `Cc1noc(NS(=O)(=O)c2ccc(NC(=O)/C(C#N)=C/c3ccc(Cl)cc3)cc2)c1C`, the MIC came to 0.12 µg/mL (≈ 0.263 µM).

Consider `Cc1noc(NS(=O)(=O)c2ccc(NC(=O)/C(C#N)=C/c3cccnc3)cc2)c1C`, for which the MIC was determined as 0.03 µg/mL (≈ 0.0708 µM).
